Values after ≈ are worked out from the molar mass of the structure shown. Active and inactive are the calls of the source. The rule behind the calls is not given here.
Tests used:
[1] = tested on: Klebsiella aerogenes; test: Inhibition of multidrug resistance efflux pump in Enterobacter aerogenes EA289 assessed as dose required to restore 2 ug/ml doxycycline-induced inhibition of visible growth after 18 hrs by standard broth dilution method
Method in brief: (§1)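 Broth microdilution in MH broth, inoculum 10^5 CFU in 200 μL, 2-fold serial dilutions of derivative with fixed antibiotic (2 μg/mL). Lowest derivative concentration giving complete inhibition of visible growth after 18 h at 37 °C recorded. Antibiotics dissolved in DMSO. Independently repeated at least three times.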

[2] = tested on: Staphylococcus aureus; test: Antibacterial activity against Staphylococcus aureus DSM799 assessed as inhibition of visible growth after 18 hrs incubation by standard broth dilution method; format: functional; settings: DSM799, 18 h
Method in brief: (§2)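 Broth microdilution per CA-SFM: inoculum 10^5 CFU in 200 μL Mueller–Hinton broth with 2-fold serial dilutions of compound; MIC = lowest concentration with no visible growth after 18 h at 37 °C. Independently repeated at least three times. Strains kept at −80 °C in 15% glycerol and grown routinely in MH broth at 37 °C.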

[3] = tested on: Klebsiella pneumoniae; test: Inhibition of multidrug resistance efflux pump in Klebsiella pneumoniae KPC2 ST258 assessed as dose required to restore 2 ug/ml doxycycline-induced inhibition of visible growth after 18 hrs by standard broth dilution method
Method in brief: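 Broth microdilution in Mueller-Hinton broth, CA-SFM recommendations. Inoculum 10^5 CFU in 200 μL containing 2-fold serial dilutions of derivative plus doxycycline at 2 μg/mL, 37 °C for 18 h. Antibiotics dissolved in DMSO, up to 5% v/v. Repeated independently at least three times.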

[4] = tested on: Pseudomonas aeruginosa PAO1; test: Inhibition of multidrug resistance efflux pump in Pseudomonas aeruginosa PAO1 assessed as dose required to restore 2 ug/ml doxycycline-induced inhibition of visible growth after 18 hrs by standard broth dilution method; method in brief: as §1
[5] = tested on: Klebsiella aerogenes; test: Antibacterial activity against Enterobacter aerogenes EA289 assessed as inhibition of visible growth after 18 hrs incubation by standard broth dilution method; format: functional; settings: EA289, 18 h; method in brief: as §2
[6] = tested on: Klebsiella pneumoniae; test: Antibacterial activity against Klebsiella pneumoniae KPC2 ST258 assessed as inhibition of visible growth after 18 hrs incubation by standard broth dilution method; format: functional; settings: KPC2, 18 h; method in brief: as §2
[7] = tested on: Pseudomonas aeruginosa; test: Antibacterial activity against Pseudomonas aeruginosa PAO1 assessed as inhibition of visible growth after 18 hrs incubation by standard broth dilution method; format: functional; settings: PAO1, 18 h; method in brief: as §2
[8] = Cytotoxicity against CHOK1 cells assessed as decrease in cell viability after 24 hrs by WST-1 assay; format: cell-based; settings: Cricetulus griseus, CHO-K1, 24 h
Method in brief: (§3)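 CHO-K1 (McCoy's 5A) and human fibroblasts (DMEM), both with 10% bovine calf serum, 2 mM glutamine, penicillin/streptomycin, 37 °C, 5% CO2. Seeded, left overnight, then exposed to various compound concentrations in triplicate for 24 h at 37 °C. Washed three times in PBS, 30 min in PBS with 10% WST-1, A450. Viability as % of medium-only control; IC50 by nonlinear regression.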

[9] = Cytotoxicity against human fibroblasts assessed as decrease in cell viability after 24 hrs by WST-1 assay; format: cell-based; settings: Fibroblast; method in brief: as §3
[10] = tested on: Pseudomonas aeruginosa PAO1; test: Inhibition of multidrug resistance efflux pump in Pseudomonas aeruginosa PAO1 assessed as depolarization by spectrofluorometry
Method in brief: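 PAO1 grown 24 h at 37 °C in MH broth, washed twice in buffered 250 mM sucrose with 5 mM MgSO4. Loaded with 3 μM 3,3-diethylthiodicarbocyanine iodide for 1 h at 37 °C, then derivative added at various concentrations. Fluorescence read at 0–21 min intervals. Maximum taken as 3 μM dye alone in buffer.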

[11] = tested on: Pseudomonas aeruginosa PAO1; test: Inhibition of multidrug resistance efflux pump in Pseudomonas aeruginosa PAO1 assessed as dose required to restore 2 ug/ml cefepime-induced inhibition of visible growth after 18 hrs by standard broth dilution method; method in brief: as §1
[12] = tested on: Pseudomonas aeruginosa; test: Disruption of outermembrane in Pseudomonas aeruginosa PAO1 assessed as ATP efflux at 2 mM by bioluminescence method; format: functional
Method in brief: (§4)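 After 5 min an aliquot was vortexed, luciferin–luciferase added and luminescence read for 5 s. ATP quantified with an internal standard; maximal release set with 0.02% […].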

[13] = tested on: Pseudomonas aeruginosa; test: Disruption of outermembrane in Pseudomonas aeruginosa PAO1 assessed as ATP efflux at 2 to 200 uM by bioluminescence method; format: functional, organism-based; method in brief: as §4
[14] = tested on: Pseudomonas aeruginosa; test: Disruption of outermembrane in Pseudomonas aeruginosa PAO1 assessed as ATP efflux at 2 to 200 uM by bioluminescence method in presence of 2 to 50 ug/ml doxycycline; format: functional, organism-based; method in brief: as §4
[15] = tested on: Pseudomonas aeruginosa; test: Disruption of outermembrane in Pseudomonas aeruginosa PAO1 assessed as rate of nitrocefin hydrolysis at 500 uM spectrophotometrically; format: functional, organism-based
Method in brief: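 PAO1 grown in MH broth at 37 °C to OD600 0.5; then room temperature. Cells centrifuged and washed once in 20 mM potassium phosphate pH 7.2 with 1 mM MgCl2, then exposed to compound. Nitrocefin added to final 50 μg/mL as periplasmic β-lactamase substrate; hydrolysis followed as rising absorbance at 490 nm against untreated control.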

[16] = tested on: Pseudomonas aeruginosa PAO1; test: Inhibition of multidrug resistance efflux pump in Pseudomonas aeruginosa PAO1 assessed as dose required to restore 2 ug/ml chloramphenicol-induced inhibition of visible growth after 18 hrs by standard broth dilution method; method in brief: as §1

Row | SMILES | Activity [1] [µM] | MIC [2] [µM] | Activity [3] [µM] | Activity [4] [µM] | inhibition [4] | MIC [5] [µM] | MIC [6] [µM] | MIC [7] [µM] | IC50 [8] [µM] | IC50 [9] [µM] | inhibition [10] | Activity [11] [µM] | Activity [12] [%] | inhibition [13] | inhibition [14] | inhibition [15] | Activity [16] [µM]
1 | COc1c(Br)cc(/C=C/C(=O)NCCCN2CCCC2)cc1Br | > 100 | > 200 | >100 | 25 | Dose-dependent effect | > 200 | > 200 | > 200 |  |  |  |  |  |  |  |  | 
2 | COc1c(Br)cc(/C=C/C(=O)NCCCCN)cc1Br | > 100 | > 200 | >100 | > 100 | Dose-dependent effect | > 200 | > 200 | > 200 |  |  |  |  |  |  |  |  | 
3 | COc1c(Br)cc(/C=C/C(=O)NCCCOCCCCOCCCN)cc1Br | > 100 | > 200 | >100 | > 100 | Dose-dependent effect | > 200 | > 200 | > 200 |  |  |  |  |  |  |  |  | 
4 | COc1c(Br)cc(/C=C/C(=O)NCCCN(C)CCCN)cc1Br |  | > 200 |  |  |  | > 200 | > 200 | 200 (≈ 92.6 µg/mL) | 174 | 24 |  |  |  |  |  |  | 
5 | COc1c(Br)cc(/C=C/C(=O)NCCCN(CCCN)CCCN)cc1Br | 6.25 | 50 (≈ 25.3 µg/mL) | 3.12 | 3.12 | Dose-dependent effect | > 200 | > 200 | 100 (≈ 50.6 µg/mL) | 846 | 345 | Dose-dependent effect | 0.4 | <16 | inactive | inactive | inactive | 100
6 | COc1c(Br)cc(/C=C/C(=O)NCCNCCNCCNCCN)cc1Br | 12.5 | 50 (≈ 25.4 µg/mL) | 3.12 | 6.25 | Dose-dependent effect | 200 (≈ 101 µg/mL) | > 200 | 100 (≈ 50.7 µg/mL) | 573 | 237 |  | 6.25 |  |  |  |  | 100
7 | COc1c(Br)cc(/C=C/C(=O)NCCCN)cc1Br | > 100 | > 200 | 100 | 100 | Dose-dependent effect | > 200 | > 200 | 100 (≈ 39.2 µg/mL) |  |  |  |  |  |  |  |  | 
8 | C[C@H]1c2cccc(O)c2C(=O)C2=C(O)[C@]3(O)C(=O)C(C(N)=O)=C(O)[C@@H](N(C)C)[C@@H]3[C@@H](O)[C@@H]21 [DOXYCYCLINE] |  | < 3 |  |  |  | 56 (≈ 24.9 µg/mL) |  | 112 (≈ 49.8 µg/mL) |  |  |  |  |  |  |  |  | 
9 | COc1c(Br)cc(/C=C/C(=O)NCCCNCCCCN)cc1Br.Cl.Cl | 25 | > 200 | 3.12 | 12.5 | Dose-dependent effect | 100 | > 200 | > 200 | 1660 | 129 |  | 0.8 |  |  |  |  | 200
10 | COc1c(Br)cc(/C=C/C(=O)NCCCNCCCNCCCNC(=O)/C=C/c2cc(Br)c(OC)c(Br)c2)cc1Br | 12.5 | 12.5 (≈ 10.3 µg/mL) | 12.5 | 3.12 | Dose-dependent effect | 100 (≈ 82.4 µg/mL) | 12.5 (≈ 10.3 µg/mL) | 25 (≈ 20.6 µg/mL) | 663 | 237 |  | 1.6 |  |  |  |  | 12.5
11 | COc1c(Br)cc(/C=C/C(=O)NCCCNCCCCNCCCN)cc1Br [IANTHELLIFORMISAMINE A] | > 100 | 200 (≈ 104 µg/mL) | >100 | 12.5 | Dose-dependent effect | > 200 | > 200 | 200 (≈ 104 µg/mL) |  |  |  |  |  |  |  |  | 
12 | COc1c(Br)cc(/C=C/C(=O)NCCCN2CCN(CCCN)CC2)cc1Br | > 100 | 6.25 (≈ 3.24 µg/mL) | >100 |  |  | > 200 | > 200 | > 200 |  |  |  |  |  |  |  |  | 
13 | O=C(N[C@H](CO)[C@H](O)c1ccc([N+](=O)[O-])cc1)C(Cl)Cl [CHLORAMPHENICOL] |  |  |  |  |  | > 200 |  | > 200 |  |  |  |  |  |  |  |  | 
14 | COc1c(Br)cc(/C=C/C(=O)NCCNCCNCCN)cc1Br | > 100 | > 200 | >100 | > 100 | Dose-dependent effect | > 200 | > 200 | > 200 |  |  |  |  |  |  |  |  | 
15 | CO/N=C(\C(=O)N[C@@H]1C(=O)N2C(C(=O)[O-])=C(C[N+]3(C)CCCC3)CS[C@H]12)c1csc(N)n1 [CEFEPIME] |  |  |  |  |  | 52 (≈ 25 µg/mL) |  | 26 (≈ 12.5 µg/mL) |  |  |  |  |  |  |  |  | 
16 | COc1c(Br)cc(/C=C/C(=O)NCCCCCN)cc1Br | > 100 | > 200 | 6.25 | > 100 | Dose-dependent effect | > 200 | > 200 | > 200 |  |  |  |  |  |  |  |  | 
17 | COc1c(Br)cc(/C=C/C(=O)NCCCN2CCOCC2)cc1Br | > 100 | > 200 | >100 | > 100 | Dose-dependent effect | > 200 | > 200 | > 200 |  |  |  |  |  |  |  |  | 
18 | COc1c(Br)cc(/C=C/C(=O)NCCN)cc1Br | > 100 | > 200 | 50 | > 100 | Dose-dependent effect | > 200 | > 200 | > 200 |  |  |  |  |  |  |  |  | 
19 | COc1c(Br)cc(/C=C/C(=O)NCCCCNCCCN)cc1Br.Cl.Cl | 6.25 | 200 | 3.12 | 3.12 | Dose-dependent effect | > 200 | > 200 | 200 | 108 | 33 |  | 3.12 |  |  |  |  | 100

From ChEMBL document CHEMBL3259616, “New Ianthelliformisamine derivatives as antibiotic enhancers against resistant Gram-negative bacteria” (J Med Chem, 2014)
